# Screens from PubChem.
# bIAP inhibitor: bovine intestinal alkaline phosphatase inhibitors, primary screen, selectivity assay for TNAP inhibitor project, biochemical, bovine IAP, CDP-star luminescence | 190,000 tested, under 10 active | inhibition, % at 20 µM | alkaline phosphatase, intestinal [Bos taurus] | purified bovine IAP, 30 min;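 active = over 50% inhibition of intestinal alkaline phosphatase at 20 µM in the single-dose screen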
#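 Assay system – bovine IAP enzyme · Quantity – bovine IAP at 1/65,000,000 final dilution · Detection – CDP-star luminescence signal · Times – 30 min reaction at room temperature · Also added – CDP-star substrate at 30 µM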
# mIAP activ: activators of mouse IAP, primary screen, biochemical, luminescence, uHTS | intestinal alkaline phosphatase [Mus musculus] | 330,000 compounds, 0.24% hits | muIAP, CDP-Star luminescence, 30 min; stronger effect = higher value; 1 = vehicle-only enzyme signal, 0 = enzyme-free wells | activation factor at 10 µM;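 active = activation factor of at least 2 at 20 µM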
#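 Assay system: mouse IAP enzyme; Reagent: CDP-Star chemiluminescent phosphatase substrate; Compound: DMSO-dissolved test compounds; Incubation: 30 min, room temperature; Technique: luminescence from enzymatic CDP-Star hydrolysis; Controls: DMSO-only wells and no-enzyme negative control.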
# hIAP inh: human IAP inhibitors, primary screen, biochemical, luminescence, uHTS; purified IAP, CDP-Star luminescence, 30 min; inhibition, % at 10 µM; 330,000 compounds, 0.12% hits; AID 2544, 2010;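 active = inhibition reaching a set limit with compound at 10 µM in the primary screen, cut at about 35% in these data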
# Target sequence (P09923 whole entry, looked up): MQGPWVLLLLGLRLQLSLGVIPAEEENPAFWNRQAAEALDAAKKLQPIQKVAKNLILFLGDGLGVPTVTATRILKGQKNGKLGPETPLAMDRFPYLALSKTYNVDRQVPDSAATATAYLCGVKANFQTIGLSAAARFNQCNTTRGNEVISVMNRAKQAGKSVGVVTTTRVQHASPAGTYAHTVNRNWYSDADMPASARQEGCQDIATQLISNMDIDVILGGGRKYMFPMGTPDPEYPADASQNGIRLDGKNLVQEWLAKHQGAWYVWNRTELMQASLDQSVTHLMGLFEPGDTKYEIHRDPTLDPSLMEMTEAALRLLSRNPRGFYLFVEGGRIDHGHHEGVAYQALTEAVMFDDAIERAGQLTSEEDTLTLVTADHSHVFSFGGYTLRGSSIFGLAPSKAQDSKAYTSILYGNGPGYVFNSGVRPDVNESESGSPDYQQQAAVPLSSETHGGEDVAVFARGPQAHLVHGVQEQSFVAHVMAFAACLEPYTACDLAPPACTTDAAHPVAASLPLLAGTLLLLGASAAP
# mIAP block: inhibitors of mouse IAP, primary screen, biochemical, luminescence, uHTS; purified mouse IAP, CDP-Star luminescence, 30 min; inhibition, % at 10 µM; 330,000 compounds, 0.2% hits;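 active = inhibition of at least 40% at 10 µM in the primary screen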
# bIAP act: bovine intestinal alkaline phosphatase activators, primary screen, biochemical, bovine IAP, CDP-star luminescence; 200,000 compounds, 0.17% hits; AID 1016, 2008; purified bovine IAP, 30 min; stronger effect = higher value; fold of DMSO-control signal, blank-subtracted; activation factor at 20 µM;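 active = activation factor of 2 or more at 20 µM, a signal rise over negative controls twice the positive control's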
# hIAP act: human IAP activators, primary screen, biochemical, luminescence, uHTS. activation factor at 10 µM. 330,000 compounds, 0.16% hits. purified human IAP, CDP-Star luminescence, 30 min; stronger effect = higher value; 1 = vehicle-only enzyme, 0 = enzyme-free background;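 active = activation factor of the enzyme at least 2-fold when tested at 20 µM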
# hIAP act confirm: human IAP activators, confirmation, biochemical, luminescence, single concentration, uHTS hits; shares compounds with hIAP act; purified IAP, CDP-Star luminescence, 30 min; stronger effect = lower value; activation (%Activity, negative = activation), % at 8.3 µM; 880 compounds, 10% hits;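 active = at least twofold enzyme activation in any of six single-dose repeats, which the averaged readout prints as negative percent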
# A number is an active result; - = inactive; . = not tested or not shown. The list is not random: actives were taken first. Their share in the collection is about 0.79%.
SMILES,bIAP inhibitor,mIAP activ,hIAP inh,mIAP block,bIAP act,hIAP act,hIAP act confirm
Cc1ccc(C)c(Cn2c(C)nc3c(sc(=S)n3-c3ccccc3)c2=O)c1,-,-,-,-,-,-,.
CC(=O)N1c2ccc(S(=O)(=O)N3CCC(C(=O)Nc4cccc(Cl)c4)CC3)cc2CC1C (stereo unspecified),.,-,-,-,.,2,-
CCOc1ccccc1CN1CCC(n2nccc2NC(=O)CCc2ccccc2)CC1,.,-,-,-,.,2.15,-
CC(CCc1ccccc1)N(C)CC(O)c1cccc([N+](=O)[O-])c1 (stereo unspecified),.,-,-,-,.,-,.
CC(=O)N1CCOc2ccc(S(=O)(=O)N3CCCC(C)C3)cc21 (stereo unspecified),.,-,43.2,-,.,-,-
O=C(NC1CCCC1)c1ccc2c(c1)N(Cc1ccc(F)cc1)CCS2,.,-,38.6,-,.,-,-
CCCCC(CC)C(=O)Nc1cc(=O)[nH]c2nc3ccccc3n12 (stereo unspecified),.,-,-,-,.,2,-
Cc1ccc(-n2nc3c(=O)n(CCCC(=O)NCc4ccc(C)o4)nc(C)c3c2C)cc1,.,-,-,-,.,-,.
COCCn1cnnc1SCC(=O)Nc1ccc(N2CCCCC2)cc1,.,-,-,-,.,-,.
COc1ccc(N(C(=O)Cn2nnc(-c3ccc(F)cc3)n2)C(C)C(=O)NC2CCCC2)cc1OC (stereo unspecified),.,-,-,-,.,-,.
O=C(/C=C/c1ccco1)NC(=S)Nc1ccc(O)c(-c2nc3ccccc3s2)c1,-,-,-,53,-,-,.
O=C(CCc1ccccc1)Nc1ccnn1C1CCN(C/C=C/c2ccccc2)CC1,.,-,-,-,.,-,.
CCOC(=O)C1=C(CS(=O)(=O)c2ccc(F)cc2)NC(=O)NC1c1cc(OC)c(O)c(OC)c1 (stereo unspecified),.,-,-,-,.,-,.
Oc1cccc(NC(=S)Nc2ccc(SC(F)F)cc2)c1,-,-,-,-,-,-,.
Cn1cnnc1SCC(=O)N1CCN(C(=O)c2ccco2)CC1,-,-,-,-,-,-,.
CCc1nc(SCC(=O)Nc2cc(OC)ccc2OC)c2c(C)c(C)sc2n1,.,-,-,-,.,-,.
CSc1ccccc1NC(=O)c1csc(C)c1,.,-,35.1,-,.,-,-
CCOC(=O)c1cnc(-n2nc(C)cc2C)nc1NNc1nc(C)cc(C)n1,.,-,-,-,.,-,-
O=C(NNC(=S)NC1CCCCC1)c1ccccc1Br,.,-,-,-,.,2.01,-42.5
CCc1ccc(NC(=O)C2CCN(S(=O)(=O)c3c(C)[nH]c(=O)[nH]c3=O)CC2)cc1,-,-,-,-,-,2.52,-
CC(=O)N1CCOc2ccc(S(=O)(=O)N3C(C)CCCC3C)cc21 (stereo unspecified),.,-,-,-,.,-,.
COC(=O)CCC(=O)Nc1ccc(Cl)c(Cl)c1,-,-,-,-,-,-,.
N#CC1(NC(=O)CN2C(=O)NC(Cc3c[nH]c4ccccc34)C2=O)CCCCC1 (stereo unspecified),.,-,-,-,.,-,.
COc1cccc(-c2nc(=S)c3c(n2CCCO)CCCC3)c1,-,-,-,-,-,2.38,-
N#C/C(=C\c1ccc(-c2cccc([N+](=O)[O-])c2)o1)C(=O)Nc1nc(-c2cccs2)cs1,.,-,46.8,-,.,-,-
SMILES,bIAP inhibitor,mIAP activ,hIAP inh,mIAP block,bIAP act,hIAP act,hIAP act confirm
C=CCn1c(SCC(=O)c2ccc(O)c(O)c2)nnc1-c1ccccc1OC,-,-,-,-,-,-,.
C#CCOCCOCCOCCNc1nc(N2CCN(C(=O)CCCCCCCCCCNC(=O)[C@H](CCC(=O)O)n3cc(CCCCCN)nn3)CC2)nc(N2CCN(C(=O)CCCCCCCCCCNC(=O)[C@@H]([C@H](C)O)n3cc(C)nn3)CC2)n1,.,-,-,-,.,-,.
C#CCOCCOCCOCCNc1nc(N2CCN(C(=O)[C@H](CCC(=O)O)n3cc([C@@H](N)CO)nn3)CC2)nc(N2CCN(C(=O)[C@H](CCC(=O)O)n3cc([C@@H](N)CCSC)nn3)CC2)n1,.,-,-,-,.,-,.
CSCCC(NS(=O)(=O)c1ccc(C)cc1)C(=O)NNC(=O)c1csc(N2CCOCC2)n1 (stereo unspecified),.,-,-,-,.,2.03,-
COc1ccc2nc(N3CCC(O)CC3)c(C#N)cc2c1,-,-,35,-,-,-,-
COc1ccc(C(=O)N[C@H](C(=O)N2CCN(c3ccccc3F)CC2)C(C)C)cc1,-,-,-,-,-,-,.
CC1CC(OC(=O)CN2CCCCC2)CC(C)(C)C1 (stereo unspecified),.,-,-,-,.,-,.
CCc1c(C(=O)NNC(=S)NCCc2ccccc2)csc1C,-,-,-,-,-,2.13,-
CCc1occc(=O)c1Oc1cc(NN2CCCCC2)c([N+](=O)[O-])cc1[N+](=O)[O-],.,-,42.5,-,.,-,-
COc1ccc(NC(=S)NNC(=O)c2nnn(-c3ccccc3)c2C)cc1,-,-,-,-,-,2.13,-
Cc1cc2cccc(C)c2nc1SCC(=O)NNC(=O)c1ccco1,-,-,-,-,-,-,.
CC(=O)NC12CC3CC(C1)CC(C(=O)NCc1ccc(C)cc1)(C3)C2,.,-,-,-,.,-,.
Cc1ccc(CC2CC(=O)N(c3ccc(C)cc3)C2=O)cc1 (stereo unspecified),-,-,-,-,-,-,.
CCCCCc1c(C)nc(Nc2nc(C)c3cc(OC)ccc3n2)[nH]c1=O,-,-,-,-,-,2.11,-
On1onc2c3cc(-c4ccccc4)nc3ccc21,-,-,36.6,-,-,-,-
CN(C)c1ccc(NC(=O)Cc2ccccc2)c2ccccc12,.,-,-,-,.,-,.
O=C1c2ccccc2-c2onc3c(N4CCN(CCO)CC4)cc(N4CCN(C(=O)c5ccco5)CC4)c1c23,.,-,-,-,.,-,.
Cc1ccc(O)c(/C=N/NC(=O)c2[nH]ncc2Br)c1,-,-,-,-,-,2.23,-
Cc1cccn2c(=O)c3cc(C(=O)NC4CCCC4)c(=N)n(C4CCCCC4)c3nc12,.,-,35.7,-,.,-,-122.2
Cn1nnnc1N=N/C(=N/Nc1ccccc1)c1ccccc1,.,-,45.7,-,.,-,-
O=C(/C=C/c1ccccc1O)c1ccco1,.,-,42.2,-,.,-,-104.2
